Data published in paper PMC9798170 (International Journal for Parasitology: Drugs and Drug …, 2022).
Values after ≈ are worked out from the molar mass of the structure shown. “Also recorded” adds a separate entry of the source.

Key:
P. falciparum 3D7 strain = conditions: ref Hidayati et al., 2020; cited from earlier work
[1] = test system: succinate-cytochrome c (complex II-III activities); test: Counter assay succinate-cytochrome c activity, bovine heart mitochondria; assay type: biochemical; conditions: read-out: IC50 of the sample against succinate-cytochrome c (complex II-III)
How it was run: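 Run as the NADH assay (phosphate buffer pH 7.4, 2 mM KCN) but with 100 µM cytochrome c and 25 µg/mL bovine heart mitochondria. Reaction started with 10 mM succinate, and cytochrome c reduction read at 550 nm, in quadruplicate. Test compound was serially diluted from 100 to 0.003 µM. DMSO was the 0% inhibition control and 5 µM ascochlorin the 100% inhibition control.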

[2] = test system: NADH-cytochrome c (complex I-III activities); test: Counter assay NADH-cytochrome c activity, bovine heart mitochondria; assay type: biochemical; conditions: read-out: IC50 of the sample against succinate-cytochrome c (complex I-III)
[3] = test system: Plasmodium falciparum 3D7; test: In vitro antimalarial assay; assay type: cell-based; conditions: P. falciparum 3D7, 48 h, microscopic assay; listed as Chloroquine diphosphate
How it was run: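 Test compound stock was 10 mg/mL in DMSO, diluted in RPMI-1640 to final 0.01–100 µg/mL. It was added to culture at ~1% parasitemia and 5% haematocrit in human O+ RBCs with 10% serum, then incubated 48 h at 37 °C. Parasitemia was counted per 1000 RBCs on 10% Giemsa smears. Inhibition was taken relative to the negative control, and IC50 came from a four-parameter logistic fit.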

[4] = test system: synchronized P. falciparum 3D7 strain; test: Impairment of P. falciparum intraerythrocytic stage development; assay type: cell-based, Plasmodium falciparum; conditions: tested at IC50 concentration
How it was run: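 Parasites were sorbitol-synchronized (5% w/v) and set at 0.3% parasitemia in human O+ RBCs in RPMI-1640 with 10% human serum at 37 °C. Sampling was at 0, 24 and 48 h. Giemsa-stained thin smears were scored for stage by light microscopy at 1000×. Each concentration was run in duplicate on the same plate.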

[5] = test system: Plasmodium falciparum 3D7; test: Isobologram analysis, fixed-ratio combinations; assay type: cell-based; conditions: fixed ratios 4:1, 3:2, 2:3, 1:4; 72 h
How it was run: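 Test compound was combined with atovaquone or chloroquine at fixed ratios 4:1, 3:2, 2:3 and 1:4, with 5:0 and 0:5 for single agents, in serial dilution. Synchronized rings at 0.3% parasitemia were incubated 72 h at 37 °C under 90% N2/5% CO2/5% O2, then read by PfLDH/diaphorase. IC50 was determined per mixture, and FIC = IC50 in mixture / IC50 alone.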

recombinant PfMQO = molecular target: T1, recombinant PfMQO (Plasmodium falciparum, UniProt C6KT09); test: Recombinant PfMQO activity inhibition assay; assay type: biochemical; conditions: recombinant PfMQO membrane fraction
T1 sequence (C6KT09 1-521): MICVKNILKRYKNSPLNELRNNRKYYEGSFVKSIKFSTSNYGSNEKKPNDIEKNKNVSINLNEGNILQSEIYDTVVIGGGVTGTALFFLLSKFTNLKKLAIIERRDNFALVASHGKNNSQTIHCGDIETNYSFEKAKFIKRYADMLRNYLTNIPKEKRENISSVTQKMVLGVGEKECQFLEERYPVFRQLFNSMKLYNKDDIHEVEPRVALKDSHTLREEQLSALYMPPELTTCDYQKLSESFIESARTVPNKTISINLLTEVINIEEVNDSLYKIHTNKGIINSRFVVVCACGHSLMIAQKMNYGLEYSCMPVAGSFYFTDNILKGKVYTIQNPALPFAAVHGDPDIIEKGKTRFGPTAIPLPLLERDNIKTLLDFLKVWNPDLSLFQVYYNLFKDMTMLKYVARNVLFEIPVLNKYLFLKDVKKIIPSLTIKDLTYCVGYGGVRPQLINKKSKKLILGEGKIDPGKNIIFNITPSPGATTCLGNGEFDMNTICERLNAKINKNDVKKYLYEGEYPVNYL
How it was run: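 PfMQO membrane fraction (3 µg/mL) was used in 50 mM HEPES-KOH pH 7.0 with 1 mM KCN, 25 µM decylubiquinone and 120 µM DCIP. Background was read for 5 min at 600 nm and 37 °C, then malate (400 mM stock) was added and activity recorded for 10 min. DMSO wells served as 0% and no-malate wells as 100%. Runs were in triplicate over test compound 0.001–100 µM, with four-parameter nonlinear fit.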

P. falciparum = P. falciparum growth; ref Widyawaruyanti et al., 2007; cited from earlier work

For `CC(C)=CCCC1(C)C=Cc2c(CCC(=O)c3ccc(O)cc3O)ccc(O)c2O1` (stereo not drawn) [1-(2,4-dihydroxyphenyl)-3-(8-hydroxy-2-methyl-2-(4-methyl-3-pentenyl)-2H-1-benzopyran-5-yl]-1-propanone], the IC50 (P. falciparum 3D7 strain) is listed as 1050 nM.
Compound `CC(/C=C/[C@@]1(C)[C@H](C)CCC(=O)[C@@H]1C)=C\Cc1c(O)c(Cl)c(C)c(C=O)c1O` [Ascochlorin] has an IC50 [1] of 10 nM and an IC50 [2] of 10 nM.
With `Cc1c(-c2ccc(-c3ccccc3F)cc2)nc2ccc(F)cc2c1C(=O)O` [Brequinar] the IC50 [1] was 22900 ± 1460 nM.
With `CCN(CC)CCCC(C)Nc1ccnc2cc(Cl)ccc12` (stereo not drawn) [Chloroquine] the IC50 [3] was 4 ng/mL (≈ 0.0125 µM), the “stage development after 24 h of incubation” value ([4]; 24 h) was “ring stage was still dominant” and the “stage development after 48 h of incubation” value ([4]; 48 h) was “accumulation of trophozoite”. For the same compound, the “interaction in combination with atovaquone (isobologram)” value [5] was “antagonistic interactions; also recorded: antagonism”.
With `CC(C)=CCC/C(C)=C/CC/C(C)=C/Cc1c(O)c2ccccc2oc1=O` [Ferulenol] the IC50 [1] was 170 ± 10 nM, the IC50 [2] was 280 ± 80 nM and the IC50 (recombinant PfMQO) was 0.06 ± 0.01 µg/mL. It also gave an IC50 (recombinant PfMQO; listed as ferulenol) of 170 nM.
For `C=C(C)[C@H]1Cc2c(ccc3c2O[C@@H]2COc4cc(OC)c(OC)cc4[C@@H]2C3=O)O1` [Rotenone], the IC50 [1] was 1860 ± 110 nM and the IC50 [2] was 10 nM.
In the case of Heteroflavanone C, the IC50 (P. falciparum) is given as 1 nM.
